LANA-H2A inh: blocks KSHV LANA binding to histone H2A/H2B. Q9QR71. cell-free LANA-H2A/H2B peptide, fluorescence polarization. inhibition, % (concentration not given with the values). hit rate 0.6% among 320,000. AID 2629; in the data active = inhibition mostly above about 10%, no sharp cut-off; inactive = mostly below about 6.7%
TRPML3 agonist: activates the human TRPML3 channel; activation, % at 3 µM; HEK293 TRPML3-YFP, Fluo-8 calcium fluorescence; 100% = the carbachol control signal; hit rate 0.29% among 220,000;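 active = activation above its plate's cutoff, the mean activation of the plate's test wells plus 3 SD, cut at about 12% in these data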;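 note: 0% = DMSO only wells and 100% = carbachol wells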
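Material: TRPML3-YFP stable HEK293 cells | Dosing: One concentration, 3 µM nominal, 0.3% DMSO | Timing: 125 s total fluorescence read per well | Technique: Fluo-8 calcium dye fluorescence, ex 470-495, em 515-575 nm | Measure: Percent activation from peak-to-basal fluorescence ratio, scaled between DMSO and carbachol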
GPR7 antag: blocks human GPR7 receptor signaling. GPR7-expressing cells, fluorescence antagonist assay. inhibition, % at 4.4 µM. hit rate 1.1% among 290,000. AID 1861; in the data active = inhibition above about 16%, passing the limit was not always enough;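 note: cells stimulated with the agonist NPW; 0% = agonist with vehicle and 100% = vehicle without agonist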
zfTRPN1 agonist: activates the zebrafish TRPN1 channel. hit rate 0.18% among 220,000. HEK293 zebrafish TRPN1-YFP, Fluo-8 calcium fluorescence; 100% = response to 87 µM carbachol. activation, % at 3 µM;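 active = activation above its plate's cutoff, the mean activation of test wells on that plate plus 3 SD, cut at about 19% in these data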;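 note: 0% = DMSO alone and 100% = 87 µM carbachol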
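Material: zebrafish TRPN1-YFP in HEK293 cells; Doses: single test compound dose, 3 µM nominal, 0.3% DMSO; Timing: dye loading 1 h at 37 °C, then 30 min room temperature; Technique: intracellular calcium fluorescence with Fluo-8; Benchmarks: high carbachol 87 µM, low DMSO alone.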
TAAR1 antag: human TAAR1 antagonism. Q96RJ0. CHO RD-HGA16 TAAR1, Fluo-8 calcium fluorescence, antagonist. inhibition, % at 3 µM. hit rate 1.5% among 360,000. AID 624466;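 active = inhibition above a per-plate cutoff, the mean inhibition of test compounds on that plate plus 3 SD, cut at about 49% in these data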;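 note: 0% = DMSO plus EC80 beta-PEA response and 100% = DMSO alone without agonist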
Target sequence (Q96RJ0 whole entry, looked up): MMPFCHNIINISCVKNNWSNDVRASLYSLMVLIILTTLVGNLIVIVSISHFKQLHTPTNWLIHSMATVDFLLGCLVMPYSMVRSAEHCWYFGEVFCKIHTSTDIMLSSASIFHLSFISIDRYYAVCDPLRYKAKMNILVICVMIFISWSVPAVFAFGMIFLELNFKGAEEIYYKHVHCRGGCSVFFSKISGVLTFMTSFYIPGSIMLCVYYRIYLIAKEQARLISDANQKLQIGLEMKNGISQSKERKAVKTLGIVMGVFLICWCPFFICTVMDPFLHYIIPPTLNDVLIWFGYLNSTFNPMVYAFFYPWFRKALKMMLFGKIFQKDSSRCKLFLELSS
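Test system: RD-HGA16 CHO cells with stable hTAAR1 and Gα16 / Probe or stimulus: EC80 β-phenethylamine stimulus / Times: seeding 17-24 h prior, 75-min 37 °C, 30-min RT dye loading / Detection: Fluo-8 calcium-sensitive fluorescence / Read-out basis: % inhibition scaled between DMSO and EC80 PEA controls / Repeats: singlicate, one well per test compound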
TAAR1 ag: human TAAR1 agonism; Q96RJ0; CHO RD-HGA16 TAAR1, Fluo-8 calcium fluorescence; vehicle wells 0%, saturating PEA agonist 100%; activation, % at 3 µM; hit rate 0.99% among 360,000; AID 624467;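 active = activation above the mean activation of all test compounds in the run plus 3 SD, cut at about 38% in these data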
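Test system: RD-HGA16 (CHO) cells co-expressing Gα16 and hTAAR1 | Doses: Single dose, 3 µM | Schedule: 17-24 h seeding, 75 min 37 °C dye, 30 min RT | Evaluation: % activation from peak over basal fluorescence ratio, DMSO-to-PEA scaled | Technique: Kinetic Fluo-8 calcium fluorescence | Benchmarks: Low control DMSO, high control PEA (EC100)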
Numbers without * were called inactive; x = not tested or not shown. Only some compounds are listed: those with a hit (about 3.4% of all), similar ones and a draw of the others.

SMILES	LANA-H2A inh	TRPML3 agonist	GPR7 antag	zfTRPN1 agonist	TAAR1 antag	TAAR1 ag
O=C(c1c(F)cccc1F)N1CCN(c2ccccc2F)CC1	1.9	1.0	12.5	0.1	-10.4	9.2
Cc1cc(SCC(=O)Nc2cccc(S(=O)(=O)NC3=NCCCCC3)c2)nc2ccccc12	-0.4	-1.4	1.6	-2.0	49.0*	10.9
Cc1cc(-c2nnc3n2N=C(c2ccc(-c4ccccc4)cc2)CS3)n[nH]1	4.9	-1.2	2.9	-2.8	36.1	45.0*
COc1ccc2[nH]c(=O)c(CN(Cc3cccs3)S(=O)(=O)c3cccc4nsnc34)cc2c1	x	0.8	-10.1	0.3	52.8*	21.2
CCN(CC(=O)Nc1c(F)cccc1F)C(=O)CCc1nc2ccccc2c(=O)[nH]1	-2.2	x	x	x	5.8	-0.1
COc1ccc2oc(C(=O)Nc3nc(C)cs3)c(C)c2c1	73.5*	x	x	x	-13.9	7.8
Clc1ccc2[nH]c3c(NCCCN4CCOCC4)ncnc3c2c1	-2.7	0.0	19.6*	0.5	18.3	0.5
Cc1cccc2sc(N3CCN(C(=O)C4COc5ccccc5O4)CC3)nc12 (stereo not given)	-1.4	x	x	x	42.4	49.9*
CCOc1cc(NC(=O)c2ccccn2)c(OCC)cc1NC(=O)c1ccccc1	-0.2	0.7	-2.2	-0.3	3.5	1.9
C=CCOC(=O)C(C#N)c1nc2ccccc2nc1N1CCN(c2ccccc2OC)CC1 (stereo not given)	0.4	0.6	-5.2	-0.6	48.9*	7.7
CCN=C1SC(C(=O)Nc2cccc(Cl)c2)CC(=O)N1CC (stereo not given)	-2.8	0.6	1.4	2.3	58.2*	22.9
O=C(COC(=O)c1cc(-c2cccs2)nn1-c1ccccc1)Nc1ccc(F)c([N+](=O)[O-])c1	-1.9	0.5	6.2	1.0	49.2*	7.4
Nc1ccn([C@@H]2O[C@H](C(=O)N3CCN(CCO)CC3)[C@@H](O)[C@H]2O)c(=O)n1	x	x	x	x	7.5	0.6
CC(=O)N1CCN(C(=O)c2cc(C)oc2C)CC1	3.8	x	x	x	-20.0	10.5
CCN(CC)C(=O)c1cccc(NC(=O)c2cc(-c3ccccn3)nc3ccccc23)c1	1.6	x	x	x	48.8*	17.1
CCOc1ccccc1C(=O)N1CCN(c2cccc(Cl)c2)CC1	0.2	-1.2	20.6*	-2.6	6.8	12.6
Cc1ccccc1C(=O)N(C)[C@H]1C[C@H]2c3[nH]c4c(-c5ccccc5)cccc4c3CCN2C(=O)[C@H]1[C@H](C)O	x	x	x	x	-2.3	5.7
Cc1cc(C)n2nc(SCC(=O)NC3CCCCC3)nc2n1	0.2	x	-7.7	x	1.8	1.2
CC(=O)OCC1OC(n2cc(F)c(=O)[nH]c2=O)C(OC(C)=O)C1OC(C)=O (stereo not given)	0.8	x	x	x	-27.9	1.8
N#C/C(=N\Nc1ccc(F)cc1)C(=O)C1CC1	-2.2	1.8	-11.0	5.5	-20.8	7.7
CC(NC(=O)C(NC(=O)OCc1ccccc1)C(C)O)C(=O)OCc1ccccc1 (stereo not given)	x	x	x	x	-20.2	-0.7

Source: PubChem
